Reference: article PMC6683736 (The Journal of Cell Biology, 2019)

Assays:
Scribble PDZ1 domain = assay: X-ray crystal structure of Scribble PDZ1/SGEF-PDZpeptide complex; format: binding, human; conditions: 1.1 Å, PDB ID 6MYE
MDCK cells [1] = assay: Actomyosin organization by IF; format: cell-based, canine
Scribble = assay: Coimmunoprecipitation of SGEF constructs with GFP-Scribble, HEK293FT lysates; format: binding, Human; conditions: GFP-trap nanobodies, WB
Dlg1 = assay: Coimmunoprecipitation of SGEF constructs with GFP-Dlg1, HEK293FT lysates; format: binding, Mouse; conditions: GFP-trap nanobodies, WB
Procedure, shortened: (§1)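 HEK293FT cells were co-transfected by calcium phosphate; medium was changed at 24 h and cells harvested at 48 h. Lysis was in Tris-HCl pH 7.4, MgCl2, 150 mM NaCl, 1% Triton X-100 and protease inhibitors. Equal protein was incubated with GFP-Trap beads for 1 h at 4°C, washed four times, then immunoblotted with anti-GFP and anti-myc (or anti-His).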

Xenopus embryos = assay: Junctional localization in gastrula-stage embryos; format: in vivo, Xenopus laevis; conditions: live confocal, mNeon-tagged
Procedure, shortened: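 Embryos were microinjected in the animal hemisphere with mRNAs, either at the two-cell stage (each cell twice) or at the four-cell stage (once). They were raised to gastrula stage (10.5–12) and live-imaged by confocal. mNeon-tagged protein was coexpressed with BFP-ZO-1 (tight junction marker) and PLEKHA7-mCherry (adherens junction marker), and the junctional-to-cytosolic intensity ratio was quantified.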

MDCK cells [2] = assay: Height of MDCK monolayer, confocal XZ; format: cell-based, canine; conditions: average, n = 50 cells; Fig. 9 I
Procedure, shortened: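 Confocal XZ sections of confluent control, SGEF-knockdown and rescue MDCK monolayers were acquired on a Leica SP8. Cells were stained for E-cadherin, β-catenin and nuclei, or for F-actin and Hoechst, and monolayer height was measured.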

[3] = tested on: Scribble/SGEF/Dlg1 ternary complex; assay: Coprecipitation of Scribble with GFP-Dlg1; format: binding; conditions: HA-Scribble and GFP-Dlg1 coexpressed, IP anti-GFP, HEK293
MDCK cells [4] = assay: Zigzag index of tight junctions; format: cell-based, canine; conditions: compared with SGEF KD; Fig. 9 J
SGEF = assay: Coimmunoprecipitation of Dlg1 constructs with SGEF, HEK293FT lysates; format: binding, Human; conditions: WB
Procedure, shortened: as §1

## ac-KPNGLLITDFPVEDCONH2 [SGEF-PDZpeptide]
Scribble PDZ1 domain
  accessible surface area covered by peptide: ~500 Å^2
  binding register in the PDZ pockets: novel interactions through pockets near the α1 helix in Scribble PDZ1 (S+1 pocket), which accommodate the P+1 Pro in SGEF
  residues of peptide interacting with Scribble PDZ domain: 11 residues

## Cc1ccc2c(c1)C(=O)C1(O)CCN(c3ccccc3)C1=N2 (centres unmarked) [blebbistatin, reference compound]
MDCK cells [1]; 16 h, blebbistatin vs Y-27632
  relative strength of effect on actomyosin array and stress fibers: stronger effect than Y-27632

B1: SGEF 228–871: SGEF deletion mutant, binds to Dlg1 but not to Scribble (protein)
chain: LENPSVVLSTNSPAALKVGKQQIIPKSLASEIKISKSNNQNVEPHKRLLKVRSMVEGLGGPLGHAGEESEVDNDVDSPGSLRRGLRSTSYRRAVVSGFDFDSPTSSKKKNRMSQPVLKVVMEDKEKFSSLGRIKKKMLKGQGTFDGEENAVLYQNYKEKALDIDSDEESEPKEQKSDEKIVIHHKPLRSTWSQLSAVKRKGLSQTVSQEERKRQEAIFEVISSEHSYLLSLEILIRMFKNSKELSDTMTKTERHHLFSNITDVCEASKKFFIELEARHQNNIFIDDISDIVEKHTASTFDPYVKYCTNEVYQQRTLQKLLATNPSFKEVLSRIESHEDCRNLPMISFLILPMQRVTRLPLLMDTICQKTPKDSPKYEVCKRALKEVSKLVRLCNEGARKMERTEMMYTINSQLEFKIKPFPLVSSSRWLVKRGELTAYVEDTVLFSRRTSKQQVYFFLFNDVLIITKKKSEESYNVNDYSLRDQLLVESCDNEELNSSPGKNSSTMLYSRQSSASHLFTLTVLSNHANEKVEMLLGAETQSERARWITALGHSSGKPPADRTSLTQVEIVRSFTAKQPDELSLQVADVVLIYQRVSDGWYEGERLRDGERGWFPMECAKEITCQATIDKNVERMGRLLGLETNV
modifications: left off: myc (inferred from the legends of Figures 1 and 2), end not stated, kept
Scribble
  interaction with Scribble: unable to bind
Dlg1
  interaction with Dlg1: able to bind efficiently to Dlg1
Xenopus embryos
  localization at apical junctional complex: predominantly cytosolic, with only a small fraction still targeted to junctions

B2: SGEF 1–227: SGEF deletion mutant, binds to Scribble but not to Dlg1 (protein)
chain: MDGESEVDFSSNSITPLWRRRSIPQPHQVLGRSKPRPQSYQSPNGLLITDFPVEDGGTLLAAQIPAQVPTASDSRTVHRSPLLLGAQRRAVANGGTASPEYRAASPRLRRPKSPKLPKAVPGGSPKSPANGAVTLPAPPPPPVLRPPRTPNAPAPCTPEEDLTGLTASPVPSPTANGLAANNDSPGSGSQSGRKAKDPERGLFPGPQKSSSEQKLPLQRLPSQENEL
modifications: left off: myc (inferred from the legends of Figures 1 and 2), end not stated, kept
Scribble
  interaction with Scribble: sufficient to interact with Scribble
Dlg1
  interaction with Dlg1: did not interact with Dlg1
MDCK cells [2]
  cell height: 2.99 ± 0.065 µm
Xenopus embryos
  localization at apical junctional complex: localized efficiently to the AJC

B3: SGEF 1–414: N-terminal half of SGEF, ends just before DH-PH domain (protein)
chain: MDGESEVDFSSNSITPLWRRRSIPQPHQVLGRSKPRPQSYQSPNGLLITDFPVEDGGTLLAAQIPAQVPTASDSRTVHRSPLLLGAQRRAVANGGTASPEYRAASPRLRRPKSPKLPKAVPGGSPKSPANGAVTLPAPPPPPVLRPPRTPNAPAPCTPEEDLTGLTASPVPSPTANGLAANNDSPGSGSQSGRKAKDPERGLFPGPQKSSSEQKLPLQRLPSQENELLENPSVVLSTNSPAALKVGKQQIIPKSLASEIKISKSNNQNVEPHKRLLKVRSMVEGLGGPLGHAGEESEVDNDVDSPGSLRRGLRSTSYRRAVVSGFDFDSPTSSKKKNRMSQPVLKVVMEDKEKFSSLGRIKKKMLKGQGTFDGEENAVLYQNYKEKALDIDSDEESEPKEQKSDEKIVIHHKPL
modifications: left off: myc (inferred from the legends of Figures 2 and 3), end not stated, kept
Dlg1
  interaction with Dlg1: interacted efficiently with Dlg1
[3]
  formation of Scribble/SGEF/Dlg1 ternary complex: minimum SGEF mutant that can mediate the formation of the Scribble/SGEF/Dlg1 complex

B4: SGEF 1–400: minimum region required to bind Scribble and Dlg1, no catalytic activity (protein)
chain: MDGESEVDFSSNSITPLWRRRSIPQPHQVLGRSKPRPQSYQSPNGLLITDFPVEDGGTLLAAQIPAQVPTASDSRTVHRSPLLLGAQRRAVANGGTASPEYRAASPRLRRPKSPKLPKAVPGGSPKSPANGAVTLPAPPPPPVLRPPRTPNAPAPCTPEEDLTGLTASPVPSPTANGLAANNDSPGSGSQSGRKAKDPERGLFPGPQKSSSEQKLPLQRLPSQENELLENPSVVLSTNSPAALKVGKQQIIPKSLASEIKISKSNNQNVEPHKRLLKVRSMVEGLGGPLGHAGEESEVDNDVDSPGSLRRGLRSTSYRRAVVSGFDFDSPTSSKKKNRMSQPVLKVVMEDKEKFSSLGRIKKKMLKGQGTFDGEENAVLYQNYKEKALDIDSDEESEPKE
modifications: left off: myc (inferred from the legend of Figure 2), end not stated, kept
Dlg1
  interaction with Dlg1: able to bind to Dlg1
MDCK cells [2]
  cell height: 2.57 ± 0.049 µm
MDCK cells [4]
  zigzag index (in words): increased significantly
MDCK cells [1]; myosin II staining, SGEF KD background
  rescue of increased contractility: able to rescue the increase in contractility

B5: Dlg1 C-terminal construct: C-terminal half of Dlg1 comprising the SH3 and GUK domains (protein)
chain: KRSLYVRALFDYDKTKDSGLPSQGLNFKFGDILHVINASDDEWWQARQVTPDGESDEVGVIPSKRRVEKKERARLKTVKFNSKTRDKGEIPDDMGSKGLKHVTSNASDSESSYRGQEEYVLSYEPVNQQEVNYTRPVIILGPMKDRINDDLISEFPDKFGSCVPHTTRPKRDYEVDGRDYHFVTSREQMEKDIQEHKFIEAGQYNNHLYGTSVQSVREVAEKGKHCILDVSGNAIKRLQIAQLYPISIFIKPKSMENIMEMNKRLTEEQARKTFERAMKLEQEFTEHFTAIVQGDTLEDIYNQVKQIIEEQSGSYIWVPAKEKL
modifications: left off: GFP (inferred from the legend of Figure 2), end not stated, kept
SGEF
  interaction with SGEF: able to bind efficiently to SGEF

B6: GUK domain alone: Dlg1 GUK domain, 699–893 (protein, UniProt Q12959 699-893, looked up, fragment)
chain: YVLSYEPVNQQEVNYTRPVIILGPMKDRINDDLISEFPDKFGSCVPHTTRPKRDYEVDGRDYHFVTSREQMEKDIQEHKFIEAGQYNNHLYGTSVQSVREVAEKGKHCILDVSGNAIKRLQIAQLYPISIFIKPKSMENIMEMNKRLTEEQARKTFERAMKLEQEFTEHFTAIVQGDTLEDIYNQVKQIIEEQSG
modifications: GUK domain
SGEF
  interaction with SGEF: able to interact with SGEF

B7: SH3 domain by itself: Dlg1 SH3 domain, 536–636 (protein, UniProt Q12959 536-636, looked up, fragment)
chain: GQAVTIVAQYRPEEYSRFEAKIHDLREQMMNSSISSGSGSLRTSQKRSLYVRALFDYDKTKDSGLPSQGLNFKFGDILHVINASDDEWWQARQVTPDGESD
modifications: SH3 domain
SGEF
  interaction with SGEF: no detectable binding
